Published values from different studies.
gyrA: DNA gyrase subunit A (gyrA, Escherichia coli K-12, UniProt P0AES4)
OPRD1: Delta-type opioid receptor (OPRD1, Homo sapiens, UniProt P41143)
gag-pol reverse transcriptase: Gag-Pol polyprotein, reverse transcriptase (gag-pol, Human immunodeficiency virus 1, UniProt P03366)

SMILES	target	test	quantity	value
CO[C@@H](C(N)=O)[C@H](NC(=O)c1ccc(NC(=O)c2ccc(C#N)cc2)cc1)C(=O)Nc1ccc(C(=O)Nc2ccc(C(=O)Nc3ccc(C(=O)O)cc3)c(O)c2OC(C)C)cc1	gyrA	enzyme activity, inhibitor	IC50	400 nM
CCCCC(=O)[C@@]12C[C@@H]1[C@@H](n1ccc3c(NC)nc(C#Cc4ccc(Cl)s4)nc31)[C@H](O)[C@@H]2O	OPRD1	ligand displacement, radioligand	Ki	> 10000 nM
N#Cc1ccc(Nc2nc(N)cc(Oc3ccc(-c4cccc(C#N)c4)cc3F)n2)cc1	gag-pol reverse transcriptase	enzyme activity, inhibitor	IC50	340 nM
Cc1cc(C)cc(S(=O)(=O)c2c(C(=O)NCCCCCNS(=O)(=O)c3cccnc3)[nH]c3ccc(Cl)cc23)c1	gag-pol reverse transcriptase	enzyme activity, inhibitor, ELISA	IC50	95 nM
O[C@@H]1[C@H](O)[C@@H]2C[C@@H]2[C@H]1n1cnc2c(NCc3cccc(Cl)c3)ncnc21	OPRD1	ligand displacement, radioligand	Ki	> 10000 nM
N#Cc1ccc(COc2cccc(C3CCN(Cc4nc5ccc(C(=O)O)cc5n4C[C@@H]4CCO4)CC3)n2)c(F)c1	Gastric inhibitory polypeptide receptor (GIPR, Homo sapiens, UniProt P48546)	cAMP, agonist	EC50	> 10000 nM
Cc1ccc(S(=O)(=O)NCCCCCNC(=O)c2[nH]c3ccc(Cl)cc3c2S(=O)(=O)c2cc(C)cc(C)c2)cc1	gag-pol reverse transcriptase	enzyme activity, inhibitor, ELISA	IC50	130 nM
CNc1nc(C#Cc2ccccc2)nc2c1ncn2[C@H]1[C@H](O)[C@H](O)[C@@H]2C[C@@H]21	OPRD1	ligand displacement, radioligand	Ki	> 10000 nM
Cc1cc(C)cc(S(=O)(=O)c2c(C(=O)NCCCNS(=O)(=O)c3ccc([N+](=O)[O-])cc3)[nH]c3ccc(Cl)cc23)c1	gag-pol reverse transcriptase	enzyme activity, inhibitor, ELISA	IC50	120 nM
CCn1c(-c2nc3ccc(C(=O)N4CCCC(N)C4)cc3n2C)cc2ccccc21 (stereo not shown)	5-hydroxytryptamine receptor 3A (HTR3A, Homo sapiens, UniProt P46098)	calcium signal, agonist	EC50	> 50100 nM
N#Cc1ccc(Nc2nc(N)cc(Oc3ccc(-c4ccc(C#N)cc4)cc3Cl)n2)cc1	gag-pol reverse transcriptase	enzyme activity, inhibitor	IC50	30 nM
CC(C)Oc1c(N)ccc(C(=O)Nc2ccc(C(=O)N[C@@H](CC(N)=O)C(=O)Nc3ccc(C(=O)Nc4ccc(C(=O)Nc5ccc(C(=O)O)cc5)c(O)c4OC(C)C)cc3)cc2)c1O	gyrA	enzyme activity, inhibitor	IC50	50000 nM
CNC(=O)[C@@]12C[C@@H]1[C@@H](n1cnc3c(NCCCO)nc(C#Cc4ccc(Cl)s4)nc31)[C@H](O)[C@@H]2O	OPRD1	ligand displacement, radioligand	Ki	> 10000 nM
CC(C)Oc1c(NC(=O)c2ccc(NC(=O)[C@H](CC(N)=O)NC(=O)c3ccc(-c4nn[nH]c4-c4ccc(C#N)cc4)cc3)cc2)ccc(C(=O)Nc2ccc(C(=O)O)cc2)c1O	gyrA	enzyme activity, inhibitor	IC50	> 50000 nM
CNc1nc(C#Cc2ccc(Cl)s2)nc2c1ncn2[C@H]1[C@H](O)[C@H](O)[C@]2(C(=O)NCCN)C[C@H]12	OPRD1	ligand displacement, radioligand	Ki	> 10000 nM
Cc1cc(C)cc(S(=O)(=O)c2c(C(=O)NCCCCCNS(=O)(=O)c3ccc(C#N)cc3)[nH]c3ccc(Cl)cc23)c1	gag-pol reverse transcriptase	enzyme activity, inhibitor, ELISA	IC50	160 nM
CNc1nc(C#Cc2ccc(Cl)s2)nc2c1ncn2[C@H]1[C@H](O)[C@H](O)[C@]2(C(=O)OCCC(C)C)C[C@H]12	OPRD1	ligand displacement, radioligand	Ki	> 10000 nM
Cc1cc(C)cc(S(=O)(=O)c2c(C(=O)NCCCCNS(=O)(=O)c3ccc(Cl)cc3)[nH]c3ccc(Cl)cc23)c1	gag-pol reverse transcriptase	enzyme activity, inhibitor, ELISA	IC50	94 nM
CC1=C(/C=C/C2=CCC[C@]3(C)[C@@H]([C@H](C)CCCC(C)(C)O)CC[C@@H]23)C[C@@H](O)CC1	Oxysterols receptor LXR-alpha (NR1H3, Homo sapiens, UniProt Q13133)	coactivator recruitment, agonist, TR-FRET	EC50	10 to 100 nM
Cc1cc(C)cc(S(=O)(=O)c2c(C(=O)NCCCCCNS(=O)(=O)c3ccc([N+](=O)[O-])cc3)[nH]c3ccc(Cl)cc23)c1	gag-pol reverse transcriptase	enzyme activity, inhibitor, ELISA	IC50	160 nM
Cc1cc(C#N)ccc1C(=O)Nc1ccc(C(=O)N[C@@H](CC(N)=O)C(=O)Nc2ccc(C(=O)Nc3ccc(C(=O)Nc4ccc(C(=O)O)cc4)c(O)c3OC(C)C)cc2)cc1	gyrA	enzyme activity, inhibitor	IC50	1700 nM
Cc1cc(C)cc(S(=O)(=O)c2c(C(=O)NCCCNS(=O)(=O)c3ccc(C#N)cc3)[nH]c3ccc(Cl)cc23)c1	gag-pol reverse transcriptase	enzyme activity, inhibitor, ELISA	IC50	100 nM
O[C@@H]1[C@H](O)[C@@H]2C[C@@H]2[C@H]1n1cnc2c(NCC(c3ccccc3)c3ccccc3)nc(C#Cc3ccccc3)nc21	OPRD1	ligand displacement, radioligand	Ki	> 10000 nM
Cc1cc(C)cc(S(=O)(=O)c2c(C(=O)NCCCNS(=O)(=O)c3ccccc3F)[nH]c3ccc(Cl)cc23)c1	gag-pol reverse transcriptase	enzyme activity, inhibitor, ELISA	IC50	76 nM
CC(C)Oc1c(NC(=O)c2ccc(NC(=O)[C@H](CC(N)=O)NC(=O)c3ccc(NC(=O)c4ccc(C#N)s4)cc3)cc2)ccc(C(=O)Nc2ccc(C(=O)O)cc2)c1O	gyrA	enzyme activity, inhibitor	IC50	500 nM
